Tests used:
primary ALL-5 cells = test: MTT cell viability assay, primary ALL-5; assay type: cell-based; conditions: Homo sapiens, ALL5, 120 h, read-out: ALL-5 IC50
In short: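 Primary ALL-5 cells (patient bone-marrow-derived) were kept in supplemented IMDM at 1–3 x 10⁶ cells ml⁻¹ and plated at 10⁵ cells/well. They were treated 120 h with a test compound series or 0.1% DMSO. MTT (5 mg ml⁻¹) was added for 24 h at 37°C, then 10% SDS in 0.01 M HCl for a further 24 h; absorbance 540 nm. IC50 by non-linear regression; mean ± SD (n = 4).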

MCF 10A cells = test: MTT cell viability assay, MCF 10A; assay type: cell-based; conditions: Homo sapiens, 96 h, read-out: MCF 10A IC50
In short: (§1)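 Cells were seeded in complete medium, MDA-MB-231 at 2 x 10³ and MCF 10A at 2 x 10⁴ cells/well. After 24 h they were exposed to test compound up to 10 μM, or 0.1% DMSO, for 72 h (MDA-MB-231) or 96 h (MCF 10A). MTT (5 mg ml⁻¹) was added for 4 h at 37°C, 5% CO₂, then formazan was dissolved in DMSO with 10 min shaking and read at 540 nm. IC50 by non-linear regression; mean ± SD (n = 4).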

MDA-MB-231 cells [1] = test: Colony formation assay; assay type: cell-based, human
In short: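 MDA-MB-231 cells were seeded at 1.5 x 10⁵/well and left 48 h to attach. After medium change, cells were exposed to test compound or 0.1% DMSO for 6–72 h. They were then harvested and re-plated at 250 cells/well (n=6) in compound-free medium for 13 days. Staining was 0.5% crystal violet in methanol, 40 min at RT. Colonies of ≥25 cells were counted by hand and expressed as % of vehicle; one-way ANOVA.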

MDA-MB-231 cells [2] = test: Cell cycle / sub-G1 DNA analysis by flow cytometry; assay type: cell-based, human; conditions: 30 μM SAL, 24 h (20 μM not significant)
[3] = system: CD44+/CD24-/low cells of MDA-MB-231 organoids; test: CD44/CD24 cell surface markers by flow cytometry, organoids; assay type: cell-based, human; conditions: 2.5 μM 1 or 0.5 μM 17, 48 h
In short: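 MDA-MB-231 organoids were made from 20 μl droplets of 1:4 complete Mammocult:Matrigel holding 10⁴ cells each. Droplets were set 1 h at 37°C, grown static 4 days with half-medium feeds every other day, then shaken at 90 rpm. One dissected organoid per 1 ml Mammocult was treated 48 h (vehicle 0.1% DMSO), then dispersed in enzyme-free dissociation buffer with 0.2% NDA. Cells were stained with FITC-anti-CD24 (1:100) and PE-anti-CD44 (1:200) for 30 min in the dark, then PI/RNase. Viable PI-negative cells were gated against isotype control; mean ± SD (n=3).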

[4] = system: Bak and LC3-II in MDA-MB-231 cells; test: Immunoblot analysis, cell monolayer; assay type: cell-based, human
In short: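 Monolayers of MDA-MB-231 (2.2 x 10⁶ cells/100 mm dish) were treated 24 or 48 h with test compound or 0.1% DMSO, ± 100 μM Z-VAD-FMK. Cells were trypsin-harvested, snap-frozen and lysed in 25 mM HEPES pH 7.5, 300 mM NaCl, 0.1% Triton X-100 with protease/phosphatase inhibitors. Blots were blocked in 5% milk/TBS-T 1 h at RT, then probed overnight at 4°C: Bak and LC3B 1:1000, GAPDH 1:10000 loading control; HRP anti-rabbit 1:5000. Band intensities were normalised to GAPDH as fold of control; mean ± SD (n=3).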

[5] = system: EMT marker mRNA in MDA-MB-231 cells; test: qRT-PCR analysis of EMT markers; assay type: cell-based, human; conditions: ½ IC50, 24 h, vs untreated controls
In short: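 MDA-MB-231 cells (0.7–2.2 x 10⁶ per 100 mm dish) were exposed 24 h to test compound or 0.1% v/v DMSO vehicle. Cells were trypsin-released and washed in PBS before RNA work. Transcript levels were measured by qRT-PCR and calculated relative to GAPDH by the ΔΔCt method; unpaired t test with Welch's correction.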

breast CSCs = conditions: cited from earlier work
[6] = doses of 200–250 μg kg−1; cited from earlier work
MDA-MB-231 cells [7] = test: MTT cell viability assay, MDA-MB-231; assay type: cell-based, human; conditions: single agent, MDA-MB-231, MTT
In short: as §1

SMILES | IC50 (primary ALL-5 cells) [µM] | IC50 (MCF 10A cells) [µM] | inhibition of colony growth (MDA-MB-231 cells [1]; 48 h treatment at ½ IC50) [%] | inhibition of colony growth (MDA-MB-231 cells [1]; 72 h treatment at ½ IC50) [%] | sub-G1 DNA content (MDA-MB-231 cells [2]) | percentage of CD44+/CD24-/low cells [3] | LC3-II (14 kDa) expression vs. untreated control ([4]; 5 x IC50 (25 μM 1, 14 μM 2, 5 μM 17), 24 h) | Bak expression vs. control ([4]; 5 x IC50, 24 h and 48 h, monolayer) | E-cadherin mRNA [5] | Snail-2 mRNA [5] | Vimentin mRNA [5] | potency in reducing viability of breast CSCs relative to paclitaxel (breast CSCs) [times] | tolerability in cancer patients [6] | IC50 (MDA-MB-231 cells [7]) [µM]
CC[C@@H](C(=O)[C@@H](C)[C@@H](O)[C@H](C)[C@@H]1O[C@@H]([C@@H](CC)C(=O)O)CC[C@@H]1C)[C@H]1O[C@]2(C=C[C@@H](O)[C@]3(CC[C@@](C)([C@H]4CC[C@](O)(CC)[C@H](C)O4)O3)O2)[C@H](C)C[C@@H]1C [SAL (1), salinomycin] | 5.8 ± 1.7 | 0.1 ± 0.02 | 84 | 90 | statistically significant sub-G1 DNA content | modest, but significant reduction | significant upregulation | very modest, but statistically significant, increase | downregulated | upregulated | upregulated | ~100 | well tolerated | –
O=C(NO)c1ccccc1 [benzhydroxamic acid] | – | – | – | – | – | – | – | – | – | – | – | – | – | 142
